Published values collected from several papers.
Compare with care: the assays were run in different laboratories.
Target: Serine/threonine-protein kinase TAO2 (TAOK2, Homo sapiens, UniProt Q9UL54)
Residues used in one study (Q9UL54 1-1235): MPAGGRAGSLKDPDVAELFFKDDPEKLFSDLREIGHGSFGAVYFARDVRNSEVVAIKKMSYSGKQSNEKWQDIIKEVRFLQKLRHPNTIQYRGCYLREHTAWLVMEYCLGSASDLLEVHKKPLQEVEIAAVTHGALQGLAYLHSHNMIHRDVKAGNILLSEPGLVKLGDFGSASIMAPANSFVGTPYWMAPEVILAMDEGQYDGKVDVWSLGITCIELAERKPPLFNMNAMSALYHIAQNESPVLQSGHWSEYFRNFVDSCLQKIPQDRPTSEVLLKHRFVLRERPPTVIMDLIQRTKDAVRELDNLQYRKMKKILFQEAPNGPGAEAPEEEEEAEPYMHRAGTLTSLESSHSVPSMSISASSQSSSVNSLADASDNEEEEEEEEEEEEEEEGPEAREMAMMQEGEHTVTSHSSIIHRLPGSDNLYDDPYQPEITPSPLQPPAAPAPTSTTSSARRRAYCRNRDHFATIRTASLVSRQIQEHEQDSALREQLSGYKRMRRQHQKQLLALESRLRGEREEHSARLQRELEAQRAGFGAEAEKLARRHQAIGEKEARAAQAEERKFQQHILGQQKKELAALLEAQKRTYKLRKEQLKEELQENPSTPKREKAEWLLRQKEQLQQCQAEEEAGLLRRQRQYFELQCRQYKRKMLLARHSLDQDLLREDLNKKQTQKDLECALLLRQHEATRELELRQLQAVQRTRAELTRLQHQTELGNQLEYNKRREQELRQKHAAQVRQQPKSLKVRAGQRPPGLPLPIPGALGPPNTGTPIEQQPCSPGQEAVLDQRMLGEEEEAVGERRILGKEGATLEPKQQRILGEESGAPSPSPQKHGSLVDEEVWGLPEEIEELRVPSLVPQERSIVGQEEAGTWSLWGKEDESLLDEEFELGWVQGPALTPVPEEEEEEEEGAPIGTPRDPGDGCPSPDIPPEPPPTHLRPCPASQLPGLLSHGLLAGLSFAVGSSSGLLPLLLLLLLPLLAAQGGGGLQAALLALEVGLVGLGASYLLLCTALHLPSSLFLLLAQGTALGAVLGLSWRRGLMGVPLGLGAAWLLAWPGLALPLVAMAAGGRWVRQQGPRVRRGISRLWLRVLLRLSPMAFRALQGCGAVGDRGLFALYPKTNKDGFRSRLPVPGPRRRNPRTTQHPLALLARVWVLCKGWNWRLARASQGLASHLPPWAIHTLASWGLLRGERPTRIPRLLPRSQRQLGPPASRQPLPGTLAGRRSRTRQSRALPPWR

| Structure (SMILES) | read-out | method | tested at | remaining binding [%] |
| --- | --- | --- | --- | --- |
| CN(c1nccc(-c2cnn3ncccc23)n1)C1CC1 | binding | – | 1 µM | 100 |
| COc1ccc2c(c1)O[C@H](c1ccc(OC)c(OC)c1)C[C@@H]2NC(=O)C1(c2ccc3c(c2)OC(F)(F)O3)CC1 | cell-free assay | competition with immobilised ligand | 1 µM | 98 |
| CN(C)c1nccc(-c2cnc3ncccn23)n1 | binding | – | 1 µM | 76 |
| O=C(c1ccc(Nc2ncc(Cl)c(-c3cc4ccccc4s3)n2)cc1)N1CCC(N2CCCC2)CC1 | binding | competition with immobilised ligand | 1 µM | 66 |
| COc1ncc2cc3ccccc3nc2c1C#N | cell-free assay | competition with immobilised ligand | 5 µM | 93 |
| COc1cnc(Nc2cccc(S(N)(=O)=O)c2)nc1N1CCN(c2ccccc2)CC1 | binding | competition with immobilised ligand | 1 µM | 86 |
| O=C(NCCCN1CCOCC1)c1ccc(Nc2nccc(-c3cc4ccccc4s3)n2)cc1 | binding | competition with immobilised ligand | 1 µM | 80 |
| F[C@@H]1CCN(c2nccc(-c3cnn4ncccc34)n2)C1 | binding | – | 1 µM | 100 |
| CN(C)C(=O)Cn1cc(-c2nc([C@@](C)(c3ccc(-c4cnc(N)nc4)cc3)C3CC3)no2)cn1 | cell-free assay | competition with immobilised ligand | 1 µM | 81 |
| COc1cnc(Nc2cccc(S(N)(=O)=O)c2)nc1N1CCN(c2ccccc2)C(=O)C1 | binding | competition with immobilised ligand | 1 µM | 95 |
| Cc1cc(NC(=O)c2cccc(S(F)(F)(F)(F)F)c2)cc(-n2ccn3nc(-c4cccnc4)cc23)c1 | cell-free assay | competition with immobilised ligand | 1 µM | 91.3 |
| N[C@H]1CCN(c2nccc(-c3cnn4ncccc34)n2)C1 | binding | – | 1 µM | 52 |
| CCN1CCN(Cc2ccc(C(=O)Nc3ccc(C)c(Oc4ccc5c(c4)CC(=O)N5)c3)cc2C(F)(F)F)CC1 | binding | competition with immobilised ligand | 1 µM | 100 |
| CCCCN(CCCC)C(=O)CN1C[C@H](c2cc(OC)c3c(c2)OCO3)[C@@H](C(=O)O)[C@@H]1CC(C)(C)CCC | cell-free assay | competition with immobilised ligand | 1 µM | 71.1 |
| C=CC(=O)N1CCC(C(=O)NCC(=O)N2CCN(c3nc(-c4cnc(N)nc4C(F)F)nc(N4CCOCC4)n3)CC2)CC1 | binding | competition with immobilised ligand | 1 µM | 72 |
| O=C(Nc1c[nH]nc1C(=O)NC1CCNCC1)c1cc(F)cc(F)c1 | binding | competition with immobilised ligand | 1 µM | 61 |
| O=C(c1ccc(Nc2ncc(Cl)c(-c3ccc(Cl)s3)n2)cc1)N1CCC(N2CCCC2)CC1 | binding | competition with immobilised ligand | 1 µM | 65 |
| Cc1nc(Cc2cccc(C(F)(F)F)c2)sc1-c1ccc(C(N)=O)nc1 | cell-free assay | competition with immobilised ligand | 1 µM | 86 |
| CN(CCCC(F)(F)F)c1nccc(-c2cnn3ncccc23)n1 | binding | – | 1 µM | 100 |
| CCOC(=O)c1cc2cc(-c3cc(C(=O)NCc4ccc(C(=O)O)cc4)nn3C)ccc2[nH]1 | cell-free assay | competition with immobilised ligand | 0.1 µM | 90 |
| Cc1cnn2ncc(-c3ccnc(N(C)C)n3)c2c1 | binding | – | 1 µM | 94 |
| c1cncc(-c2cccc(Nc3nccc(NC4CCCCC4)n3)c2)c1 | binding | competition with immobilised ligand | 10 µM | 94 |
